# Tested on: PC9 cells
# Test: Cell cycle by PI staining flow cytometry
# Format: cell-based, human
# Settings: PC9, 24 h
# Procedure, shortened: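 Cells in RPMI 1640 with 10% FBS (37°C, 5% CO2) were seeded in 6-well plates at 20–25% confluence and exposed to graded test compound or a reference EGFR inhibitor for 24 h. They were then fixed in 70% ethanol for 24 h at 4°C, washed twice in PBS, treated with RNase A at 37°C for 30 min and stained with PI (50 μg/mL) for 10 min. DNA content was read by flow cytometry.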
structure (smiles),measurement,value
COc1cc2ncnc(Nc3ccc(F)c(Cl)c3)c2cc1OCCCN1CCOCC1 [gefitinib],cell cycle arrest,arrested only PC9 (EGFR L858R+) cells at G0/G1 phase
